# Published values collected from several papers.
# Lines come from different studies, so protocols differ.
# Sample: plasma
SMILES,system,conditions,Tmax
N#Cc1ccc(Nc2nc(N)cc(Oc3c(F)cc(-c4ccc(C#N)cc4)cc3F)n2)cc1,Sprague-Dawley rat,"oral, 5 mg/kg",4 h
CCc1nc(C(N)=O)c(Nc2ccc(N3CCC(N4CCN(C)CC4)CC3)c(OC)c2)nc1NC1CCOCC1,male Sprague-Dawley rat,"oral, 10 mg/kg",11 h
COCCOC(=O)C1=C(C)NC(C)=C(C(=O)OC(C)C)C1c1cccc([N+](=O)[O-])c1 (stereo not shown),male Sprague-Dawley rat,"oral, 12 mg/kg",0.33 h
C=CC(=O)N1CC2CC(n3nc(-c4ccc(C(=O)Nc5ccccn5)cc4)c4c(N)ncnc43)CC2C1 (stereo not shown),male Wistar rat,"oral, 3 mg/kg",0.25 h
CCc1cc(OC)c2nccc(N3CCc4c(cc(Cn5ccnc5)cc4-c4cn(C)nc4C(F)(F)F)C3=O)c2c1,male Sprague-Dawley rat,"oral, 50 mg/kg",1.7 h
CNCc1cc(-c2ccccc2F)n(S(=O)(=O)c2cccnc2)c1,Sprague-Dawley rat,"oral, 10 mg/kg",~1.1 h
N#Cc1[nH]nnc1-c1csc(-c2ccc(Cl)cc2)n1,male Sprague-Dawley rat,"oral, 10 mg/kg",1 h
C[C@H](Nc1ncnc2[nH]cnc12)c1cc2cccc(Cl)c2c(=O)n1-c1ccccc1,male Wistar rat,"oral, 25 mg/kg, single dose",2 h
O=C(Nc1cc(F)c(F)c(F)c1)c1ccc(F)c(S(=O)(=O)NCc2cccc(B(O)O)c2)c1,male Sprague-Dawley rat,"intravenous, 2 mg/kg",0.08 h
COc1nc(-c2cc(C)c(N[C@@H](C)c3cc(F)cc(F)c3)nn2)ccc1-n1cnc(C)c1,male Sprague-Dawley rat,"intravenous, 1 mg/kg, single dose",0.083 h
COc1ccc2c(Cc3ccccc3F)c3n(c(=O)c2c1OC)CCc1cc2c(cc1-3)OCO2,rat,"oral, 5 mg/kg",2.66 h
CCc1cc(C(=O)NC)c2nccc(N3CCc4c(cc(Cn5ccnc5)cc4-c4cn(C)nc4C(F)(F)F)C3=O)c2c1,male Sprague-Dawley rat,"oral, 50 mg/kg",1.7 h
CC[C@H](C)[C@H](NC(=O)[C@H](Cc1ccccc1)NC(=O)[C@H](CCC(=O)O)NC(=O)[C@H](CCCNC(=N)N)NC(=O)[C@H](C)NC(=O)[C@H](C)NC(=O)[C@H](CCC(N)=O)NC(=O)[C@H](CCC(=O)O)NC(=O)[C@H](CCC(=O)O)NC(=O)[C@H](CC(C)C)NC(=O)[C@H](Cc1ccc(O)cc1)NC(=O)[C@H](CO)NC(=O)[C@H](CO)NC(=O)[C@@H](NC(=O)[C@H](CC(=O)O)NC(=O)[C@H](CO)NC(=O)[C@@H](NC(=O)[C@H](Cc1ccccc1)NC(=O)[C@@H](NC(=O)CNC(=O)[C@H](CCC(=O)O)NC(=O)[C@H](C)NC(=O)CCc1c[nH]cn1)[C@@H](C)O)[C@@H](C)O)C(C)C)C(=O)N[C@@H](C)C(=O)N[C@@H](Cc1c[nH]c2ccccc12)C(=O)N[C@@H](CC(C)C)C(=O)N[C@H](C(=O)N[C@@H](CCCNC(=N)N)C(=O)NCC(=O)N[C@@H](CCCNC(=N)N)C(=O)N[C@@H](CCCCNC(=O)COCCOCCNC(=O)COCCOCCNC(=O)CC[C@H](NC(=O)CCCCCCCCCCCCCCCCC(=O)O)C(=O)O)C(=O)O)C(C)C,rat,"subcutaneous, 20 nmol/kg",10 h
N#Cc1[nH]nnc1-c1cccc(OCc2cc(C(F)(F)F)ccc2C(F)(F)F)c1,male Sprague-Dawley rat,"oral, 10 mg/kg",1.3 h
CC(C)(O)[C@H]1CC[C@H](Nc2ccc3ncc(-c4cccc(C(F)(F)F)c4)n3n2)CC1,female Sprague-Dawley rat,"oral, 40 mg/kg",1 h
Cc1c(-c2ccccc2)cccc1N1C(=O)c2cc(CN[C@H](C(=O)O)C(C)O)c(OCc3cccc(C#N)c3)cc2C1=O (stereo partly shown),Sprague-Dawley rat,"oral, 50 mg/kg",0.53 h
